TRPC6 activator – mouse TRPC6 channel activators, primary screen, cell-based, HEK293, membrane potential dye | Short transient receptor potential channel 6 (Mus musculus), Q61143 | HEK293-TRPC6 membrane potential dye fluorescence; hits give high values | B-score at 10 µM | 310,000 tested, 0.13% active | AID 2550, 2010;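 active = B-score of the integrated fluorescence ratio above library mean plus 3 SD, and starting fluorescence ratio within library mean plus 5 SD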;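 also: higher score means more depolarization so channel activation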
Target sequence (Q61143 whole entry, looked up): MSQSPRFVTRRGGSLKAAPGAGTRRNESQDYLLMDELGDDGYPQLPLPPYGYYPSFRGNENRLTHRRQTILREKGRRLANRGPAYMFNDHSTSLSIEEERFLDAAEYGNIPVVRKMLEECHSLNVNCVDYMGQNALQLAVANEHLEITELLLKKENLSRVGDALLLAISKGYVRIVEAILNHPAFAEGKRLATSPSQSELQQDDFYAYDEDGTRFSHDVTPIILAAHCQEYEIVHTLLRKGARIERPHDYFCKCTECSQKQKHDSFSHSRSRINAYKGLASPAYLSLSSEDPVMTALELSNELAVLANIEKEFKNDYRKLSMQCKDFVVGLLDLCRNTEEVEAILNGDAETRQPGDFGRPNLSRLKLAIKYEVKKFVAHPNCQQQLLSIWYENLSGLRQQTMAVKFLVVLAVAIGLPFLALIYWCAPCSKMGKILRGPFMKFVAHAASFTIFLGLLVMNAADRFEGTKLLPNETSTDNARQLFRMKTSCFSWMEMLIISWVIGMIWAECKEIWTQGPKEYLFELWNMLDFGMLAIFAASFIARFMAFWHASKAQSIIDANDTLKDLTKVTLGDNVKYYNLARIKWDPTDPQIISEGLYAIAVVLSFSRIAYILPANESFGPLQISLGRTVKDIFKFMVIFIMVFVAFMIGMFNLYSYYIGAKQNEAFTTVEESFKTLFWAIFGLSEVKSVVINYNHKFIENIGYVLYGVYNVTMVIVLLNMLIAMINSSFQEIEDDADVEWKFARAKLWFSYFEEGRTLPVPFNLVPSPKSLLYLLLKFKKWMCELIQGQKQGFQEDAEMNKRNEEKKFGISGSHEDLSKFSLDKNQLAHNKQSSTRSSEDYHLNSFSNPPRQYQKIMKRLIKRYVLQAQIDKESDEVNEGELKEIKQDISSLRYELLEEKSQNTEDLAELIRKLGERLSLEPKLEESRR
TRPC4 inh – inhibitors of mouse TRPC4 channel, primary screen, Fluo4 calcium, HEK293 TRPC4beta/mu-opioid cells; DAMGO-evoked Fluo4 calcium flux; hits give low values; B-score at 10 µM; 300,000 tested, 0.39% active; AID 2247, 2010;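 active = B-score over 3 SD under the library average, no early fluorescence shift, positive overall ratio signal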
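Material: HEK293 cells with stable TRPC4beta plus mu-opioid receptor expression / Probe or stimulus: DAMGO in two steps, submaximal then maximal / Compound: single concentration per test compound / Technique: kinetic Fluo4 fluorescence imaging of calcium influx / Read-out: per-well B score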
TRPC6 inhibitor – mouse TRPC6 channel inhibitors, primary screen, cell-based, HEK293, membrane potential dye | Short transient receptor potential channel 6 (Mus musculus), Q61143 | ACh-evoked depolarization; hits give low values | B-score at 10 µM | 310,000 tested, 1.1% active;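 active = B-score under library mean minus 3 SD, initial fluorescence not abnormally high, positive integrated signal ratio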;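 also: B-score derived from integrated fluorescence ratio over the kinetic read; more negative B-score means stronger inhibition of depolarization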
TRPC4 potent – positive allosteric modulators of TRPC4, primary screen, cell-based, mouse TRPC4beta, HEK293 mu-opioid, Fluo-4 calcium | B-score at 10 µM | 310,000 tested, 0.42% active | Short transient receptor potential channel 4 (Mus musculus), Q9QUQ5 | AID 2227, 2009 | DAMGO EC20, Fluo-4 Ca2+ flux; hits give high values;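 active = B-score of calcium response area above 5 SD of library B-scores, with initial fluorescence ratio within 5 SD of library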
TRPC4 agonist – activators of mouse TRPC4 channel, primary screen, Fluo4 calcium, HEK293 TRPC4beta/mu-opioid cells | Fluo4 calcium fluorescence; hits give high values | AID 2237, 2010 | B-score at 10 µM | 310,000 tested, 0.49% active | Short transient receptor potential channel 4 (Mus musculus), Q9QUQ5;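 active = B-score above 5 SD of library B-scores, and initial fluorescence ratio not above library mean plus 5 SD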;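 also: positive B-score marks a calcium rise read as TRPC4 activation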
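system = HEK293 cells stably co-expressing mouse TRPC4beta and mu-opioid receptor | schedule = Fluo4 dye loading 45 min at room temperature, 110 s recording | measure = B-scored integrated calcium fluorescence ratio | signal = Fluo4 calcium-sensitive dye fluorescence, kinetic, 1 Hz baseline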
HEK293 MPD ctr – parental HEK293 membrane potential modulation, confirmation, counter-screen for TRPC6 modulator project, cell-based; shares compounds with TRPC6 inhibitor; membrane potential dye fluorescence; membrane potential signal change, % at 10 µM; 2,400 tested, 51% active; AID 488924, 2010;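 active = membrane potential signal moves up or down beyond 5 SD from buffer-only wells, on both duplicate plates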
HEK293 MPD ctr 2 – second counter-screen for TRPC6 modulators: effect in parental HEK293 cells; AID 488926; inhibition, % at 10 µM; 2,400 tested, 14% active; membrane potential dye fluorescence; after compound, maximal acetylcholine stimulation; shares compounds with TRPC6 inhibitor;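 active = membrane potential signal drops by more than 5 SD from the mean control signal, in both duplicate plates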
TRPC4 ctr mod – TRPC4 modulation by TRPC6 hit compounds, confirmation, selectivity assay for TRPC6 modulator project, cell-based, HEK293 TRPC4/mu-opioid, membrane potential dye, mouse. shares compounds with TRPC6 inhibitor. membrane potential fluorescence. percent change from control (negative = decrease, positive = increase), % at 10 µM. 2,400 tested, 69% active. AID 488927, 2010;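 active = membrane potential signal moved up or down beyond 5 SD of buffer control wells, in both duplicate plates, actives on both sides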
TRPC4/MOR inh 2 – second check of whether TRPC6 modulators also affect mouse TRPC4 | inhibition, % at 10 µM | HEK293 TRPC4/mu-opioid, membrane potential dye fluorescence; stimulated with maximal-effect DAMGO | 2,400 tested, 55% active | shares compounds with TRPC6 inhibitor;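 active = drop in membrane potential signal beyond 5 SD of the control wells in both duplicate plates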;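 also: TRPC4 counter screen for TRPC6 hits run under conditions tuned for TRPC6 not TRPC4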
TRPC6 inh conf – mouse TRPC6 channel inhibitors, confirmation, HEK293 cells, membrane potential dye, duplicate; 3,300 tested, 43% active; shares compounds with TRPC6 inhibitor; ACh-evoked depolarization; inhibition, % at 10 µM;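 active = fluorescence ratio falls more than 5 SD below the full-stimulation control mean, in both duplicate runs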;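 also: integrated fluorescence ratio of peak minus minimum over baseline after agonist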
TRPC6 act confirm – mouse TRPC6 channel activators, confirmation, HEK293 cells, membrane potential dye, duplicate | shares compounds with TRPC6 inhibitor | 2,800 tested, 11% active | activation, % at 10 µM | HEK293-TRPC6 membrane potential dye fluorescence, FDSS | AID 488961, 2010;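 active = ratio signal rise beyond 5 SD above unstimulated control wells' mean, seen in both duplicate runs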
Numbers stand for hits; n = inactive; x = not tested or not shown. Most compounds without a hit are left out; they make up all but 2.3% or so of the library.

SMILES	TRPC6 activator	TRPC4 inh	TRPC6 inhibitor	TRPC4 potent	TRPC4 agonist	HEK293 MPD ctr	HEK293 MPD ctr 2	TRPC4 ctr mod	TRPC4/MOR inh 2	TRPC6 inh conf	TRPC6 act confirm
CC(C)c1[nH]nc2c1C(Cc1ccccc1)C(C#N)=C(N)O2 (stereo not drawn)	n	n	-6.4	n	n	n	n	n	n	n	n
COC(=O)C1=C(C)N(Cc2ccccc2)C(=O)N[C@H]1c1ccccc1	n	n	n	n	n	x	x	x	x	x	x
O=C1c2cnc3ncnn3c2CC2c3ccccc3CCN12 (stereo not drawn)	n	n	-5	n	n	-105%	n	-20%	n	n	n
CN1CCc2c(n(CC(O)CNCc3ccccc3)c3ccccc23)C1=O (stereo not drawn)	n	n	n	n	n	x	x	x	x	x	x
CCOC(=O)C1CCCN(C(=O)CCCn2c(=O)c3cccn3c3cccnc32)C1 (stereo not drawn)	n	n	n	n	n	x	x	x	x	x	x
CCCCCN1C=CC=C/C1=C\C=C(C#N)C#N	15	n	-5.3	n	n	712%	n	n	n	n	100%
O=C1CCC(c2ccccc2)(C2CCN(Cc3ccccc3)CC2)C(=O)N1 (stereo not drawn)	n	n	-6.3	n	n	96%	84%	20%	35%	74%	x
Cc1ccc(S(=O)(=O)N(C)C)cc1NC(=S)N1CCN(Cc2ccc3c(c2)OCO3)CC1	n	n	n	n	n	x	x	x	x	x	x
O=C1S/C(=C\c2ccc(N3CCOCC3)o2)C(=O)N1Cc1c(F)cccc1Cl	28	n	n	17	43	226%	n	117%	n	n	n
O=C(COC(=O)c1cc([N+](=O)[O-])ccc1N1CCOCC1)Nc1ncc(Cl)cc1Cl	n	n	n	n	n	x	x	x	x	x	x
N=c1c(C(=O)NCC2CCCO2)cc2c(=O)n3ccccc3nc2n1Cc1ccco1 (stereo not drawn)	n	n	-5.3	n	n	n	76%	13%	n	n	n
O=C(CSc1nnc2ncccn12)Nc1cccc2ccccc12	n	n	n	n	n	x	x	x	x	x	x
CCOc1cc(/C=C(/C#N)C(=O)Nc2ccc(O)cc2)cc(Br)c1O	27.9	n	-9.71	n	43	831.0%	193.5%	114.0%	29.0%	n	177.0%
Cc1c(Cl)c([N+](=O)[O-])nn1CCCC(=O)Nc1c(C)n(C)n(-c2ccccc2)c1=O	n	n	-6.5	n	n	n	n	n	n	n	n

High-throughput results from PubChem BioAssay.
